# Compounds with a hit are over-represented: about 5.4% of the library has one in this group of screens.
# Cav3 T inh: Cav3.2 calcium influx blockers – cell-based, Fluo-4 calcium fluorescence, FDSS, MLSMR library, primary screen; 100,000 compounds, 4% hits; B-score at 10 µM; AID 449739, 2010; Cav3.2-expressing cells; hits give low values;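 active means single-dose well whose peak fluorescence ratio is a statistical outlier from its plate by either plate-standardised score or position-corrected B-score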
# Rev-RRE block: HIV-1 Rev-RRE binding inhibitors, primary screen, biochemical, FRET, protein-RNA interaction | P05866 | Rev peptide-RRE RNA binding | inhibition, % at 8 µM | 97,000 compounds, 0.79% hits;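 active means inhibition above the screen-wide mean plus 3 SD, cut at about 35% in these data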;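 further: 0% = median DMSO wells and 100% = median Neomycin B control wells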
#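 Test system – labelled RRE RNA duplex and labelled Rev peptide · Signal – fluorescein-to-Cy5 FRET, 480 nm excitation · Evaluation – % inhibition of FRET ratio versus controls · Benchmarks – DMSO low control, neomycin B high control · Incubation – 5 min RNA-compound premix plus 15 min binding step, 25 °C · Medium – HEPES pH 7.5 salt buffer with EDTA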
# DAT uptake mod: changed hDAT dopamine uptake under cocaine IC80, either direction, primary screen, cocaine antagonist project, cell-based, LLC-PK1 hDAT, [14C]-dopamine uptake, MLSMR; Sodium-dependent dopamine transporter (Homo sapiens), Q01959; LLC-PK1 hDAT cells, [14C]-dopamine uptake with cocaine IC80; actives deviate in either direction; B-score at 10 µM; 110,000 compounds, 1.3% hits;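 active means Z score or B-score, a plate-position-corrected score, falls beyond the plate's 99.7% confidence bounds, in either direction; inactive means both scores lie inside the 99.7% bounds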;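 further: scored against the spread of the other compound wells on the same plate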
# EphB4 ephrin blk: EphB4-ephrin-B2 interaction antagonists, primary screen, biochemical, TNYL-RAW peptide probe, fluorescence polarization | Ephrin type-B receptor 4 (Homo sapiens), P54760 | EphB4 LBD / TNYL-RAW-Alexa532 peptide | inhibition, % at 7 µM | 97,000 compounds, 0.15% hits | AID 720, 2007;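 active means inhibition above the screen-wide mean inhibition plus 3 SD, cut at about 15% in these data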;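 further: 0% = DMSO wells and 100% = excess unlabeled TNYL-RAW peptide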
# * marks the source's active call; other numbers are inactive results; . = no result shown.
SMILES,Cav3 T inh,Rev-RRE block,DAT uptake mod,EphB4 ephrin blk
CCCCCc1c2c(cc(O)c1C(=O)O)OC(=O)c1c(cc(OC)cc1C(=O)CCCC)O2,-3.9*,.,5.3*,.
O=C(Nc1ccccc1F)c1ccc(COc2ccc(Cl)cc2Cl)o1,-0.5,16,-0.73,1
CC(=O)n1cc([C@H]2C=C(C(=O)N3CCOCC3)O[C@@H](OCCCCO)C2)c2ccccc21,0.18,.,0.17,.
Cc1ccc(C(C)C)c(OCC(=O)Nn2c(C)nc3ccccc3c2=O)c1,-5*,10,0.96,-1
COc1ccccc1C1CN=NC12CCCc1ccccc1C2=O (stereo unspecified),-4.7*,9,-0.065,5
CCOC(=O)N1CCN(C(=O)CSCC(=O)Nc2nc(-c3ccccc3)cs2)CC1,-2.7,5,-0.26,-8
COc1ccc(-n2nc(C(=O)N3CCC(C#N)CC3)c3c4ccccc4n(C)c3c2=O)cc1,.,10,.,0
COc1ccc(/C=C/C(=O)NNc2c(F)c(F)cc(F)c2F)cc1OC,-0.25,-1,0.49,4
Cc1nn(Cc2ccccc2)c2sc(C(=O)N3CCN(Cc4ccc5c(c4)OCO5)CC3)cc12,-4.3*,-6,0.51,-3
CCOC(=O)c1ccc(NC(=O)NC2CC3CCC(C2)N3Cc2nnnn2Cc2ccco2)cc1 (stereo unspecified),-6.1*,10,-0.29,4
COc1ccc(CN2C(=O)c3ccccc3C(/C=N\OCc3ccc(F)cc3)C2=O)cc1 (stereo unspecified),-3.7*,17,-0.72,-8
Cc1c(C(N)=O)sc2ncn(CC(=O)N3CCC(C)CC3)c(=O)c12,0.49,5,0.11,3
O=C(c1ccco1)[C@@H]1[C@@H]2C(=O)N(c3ccc(Br)cc3)C(=O)[C@@H]2C2c3ccccc3C=CN21 (stereo partly specified),-2,41*,0.67,-2
Cc1ccc2cc(CN(CCCO)S(=O)(=O)c3cccc4nsnc34)c(=O)[nH]c2c1,.,3,0.3,1
C[C@H](c1ccccc1)n1nnc(COCc2ccccc2)c1C#CCOCc1ccccc1,-1.6,.,0.61,.
CCOc1ccc2nc(NC(=O)C3CCCN(S(=O)(=O)c4c(C)noc4C)C3)sc2c1 (stereo unspecified),-0.32,.,0.0076,.
COc1ccc(OCC(=O)N2CCN(c3cccc(Cl)c3)CC2)cc1,-4.5*,13,0.95,-2
CC(C)n1c(SCc2ccc(Cl)cc2)nc2c1c(=O)[nH]c(=O)n2C,-0.16,3,-3.1*,3
CCN(CC)S(=O)(=O)c1cccc(-c2nnc(SCC(=O)c3cc(C)n(C)c3C)o2)c1,-0.48,-1,0.22,-3
COC(C)(C)[C@H](O)COc1c2ccoc2cc2oc(=O)ccc12,0.78,.,-0.52,.
Cc1ccc(S(=O)(=O)NCC2CCC(C(=O)O)CC2)cc1 (stereo unspecified),-0.035,8,-0.17,0
COc1ccc(Nc2nnc(SCc3cc([N+](=O)[O-])cc4c3OCOC4)s2)cc1,-0.057,2,0.76,1
COC(=O)C1=C(C)N(C)C(C)=C(C(=O)OC)C1c1ccc(F)c(Br)c1,-6.8*,6,0.24,-5
COc1cc(NS(=O)(=O)c2ccc(NC(=O)/C(=C\c3ccccc3OC)NC(=O)c3ccccc3)cc2)nc(OC)n1,0.028,-5,-0.18,-1
CCC1SC2=NC(C)=C(C(=O)OCC(C)C)C(/C=C/c3ccccc3OC)N2C1=O (stereo unspecified),-2.3,2,-0.57,3
SMILES,Cav3 T inh,Rev-RRE block,DAT uptake mod,EphB4 ephrin blk
CCn1c(CSc2nnc(-c3ccc4c(c3)OCO4)o2)nc2cc(S(=O)(=O)N(C)C)ccc21,2.2,.,1.4,.
CCOC(=O)c1csc(NC(=O)CSc2nnnn2-c2ccc(OCC)cc2)n1,-0.81,4,-1.4,-1
Cc1ccccc1Nc1nc(N)nc(CSc2nc3ccccc3c(=O)n2CCCO)n1,0.36,.,2.7*,.
CCOC(=O)c1cc(CC)sc1NC(=O)c1cc(OC)c(OC)c(OC)c1,-0.026,-1,0.24,-4
CCOc1ccc(C2c3cc(OC)c(OC)cc3CC(=O)N2c2ccc(OC)cc2)cc1 (stereo unspecified),-3.1,-2,0.57,-9
O=C([C@H](Cc1ccccc1)NS(=O)(=O)c1ccc(Cl)cc1)N1CC[C@@]2(O)CCCC[C@H]2C1,-3.3*,2,1.9,-7
COc1cc(OC)cc(-c2nc3ccccc3s2)c1,0.024,15,-0.41,5
Cc1ccc([C@@H]2C3COCC=C3C(C#N)=C(N)C2(C#N)C#N)o1 (stereo partly specified),0.018,42*,-0.29,-1
CCc1ccc(OCC(=O)Nc2cc(S(=O)(=O)CC)ccc2O)cc1,.,-2,.,-1
CNS(=O)(=O)c1cccc(C(=O)OCC(=O)N2CCc3ccccc3C2)c1,0.42,1,-0.82,-4
O=C(NCCc1cccs1)C12CN(Cc3ccccc3)CC1C(c1cccc([N+](=O)[O-])c1)=NO2 (stereo unspecified),-2.3,11,0.75,1
O=C(CSc1nnc(-c2cccnc2)n1-c1ccccc1)N1CCN(c2ccc(F)cc2)CC1,4*,15,0.26,-8
CCn1nc(C)c(/C=C2\CCCC3=C2OC(N)=C(C#N)C3c2c(C)nn(CC)c2C)c1C (stereo unspecified),-1.5,47*,1.3,-7
CC1=NOC(=O)/C1=C/c1ccc(N(C)C)cc1,-1.2,86*,0.11,-2
COc1ccc(N(C(=O)c2ccco2)C(C(=O)NC2CCCC2)c2ccc(N(C)C)cc2)cc1 (stereo unspecified),-3.5*,-5,1.2,-3
Cc1ccccc1-c1nc(CN2CCC(C(=O)NCCC3=CCCCC3)CC2)c(C)o1,-7.1*,5,0.037,1
O=C(C(Cc1ccccc1)n1cccc1)N1CCN(c2cccc(Cl)c2)CC1 (stereo unspecified),-4.3,2,0.3,-3
O=c1[nH]c2ccccc2n1CCCN1CCN(C(c2ccccc2)c2ccccc2)CC1,-5*,.,-0.91,.
O=C(Nc1ccccc1C(=O)NC(Cc1ccccc1)C(=O)NC1CCCCCC1)c1ccccc1 (stereo unspecified),-5.3*,7,-0.13,0
Cc1nn(CCC(=O)NNC(=S)NCC(C)C)c(C)c1Br,0.062,6,0.39,-4
COC1=C(OC)C(=O)C(CCCCCCCCCCO)=C(C)C1=O,-3.1,.,-0.94,.
O=C(CN(C(=O)C1CSC(=O)C1)c1ccccc1F)NCc1ccc2c(c1)OCO2 (stereo unspecified),-3.8*,5,0.085,-3
CC1CCCN(C(=O)CSc2nnc3n(C4CCCC4)c(=O)c4ccccc4n23)C1 (stereo unspecified),1.7,8,3.1*,-3
CC1CCN(C(=O)C2CCN(S(=O)(=O)c3cccc4nonc34)CC2)CC1,0.7,0,0.96,-7
CC(C)CCn1c(SCC(=O)N2CC(=O)Nc3ccccc32)nc2scc(-c3cccs3)c2c1=O,-1,7,-0.68,-4
O=C(Nc1ccccc1)C1=C[C@@H](c2ccc3c(c2)OCO3)C[C@@H](OCCCCO)O1,-0.96,.,0.25,.

# Source: PubChem
